The source of these data is ChEMBL document CHEMBL3865794, “Novel securinine derivatives as topoisomerase I based antitumor agents” (Eur J Med Chem, 2016).

Broadly, the IC50 is the concentration needed to halve the response being measured. For orientation: inhibition means how much of the control response was suppressed.

Active and inactive are the calls of the source. The calls are words filed in the database; no cut-off is given here.

Experiment [1] can be described thus: Growth inhibition of human A549 cells after 72 hrs by MTT assay. It counts as functional, cell-based. The note with it: Homo sapiens, A549, 72 h. The method in brief:
(§1)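 Cells seeded at 5 × 10³ per well and incubated overnight in medium with 10% FBS. Medium then replaced with fresh medium containing compound at […] for 72 h. MTT (5 mg/mL stock, 20 µL per well) added for 4 h at 37 °C, formazan dissolved in DMSO, absorbance read at 570 nm. Each dose run in parallel triplicate. IC50 taken from mean absorbance versus concentration curves.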

Experiment [2] can be described thus: Growth inhibition of human HeLa cells after 72 hrs by MTT assay. Format: functional, cell-based. Conditions: Homo sapiens, HeLa, 72 h. The method in brief:
as §1
(In general: Formazan colour is commonly taken as a measure of viable cells.)

The nature of experiment [3]: Growth inhibition of human HepG2 cells after 72 hrs by MTT assay. Format: functional, cell-based. Conditions: Homo sapiens, HepG2, 72 h. The method in brief: as §1
Experiment [4] is described as follows: Growth inhibition of human SH-SY5Y cells after 72 hrs by MTT assay. It counts as functional, cell-based. The note with it: Homo sapiens, SH-SY5Y, 72 h. An outline of the steps: as §1
The species named for experiment [5] is Bos taurus. Nature of the experiment: Inhibition of calf thymus DNA topoisomerase 1-mediated DNA cleavage assessed as drug-enzyme-DNA covalent ternary complex formation by measuring increase in linear band using negatively supercoiled pBR322 plasmid DNA as substrate at 25 to 50 uM after 30 mins by agarose gel electrophoresis. The method in brief:
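Calf thymus Topo I (30 units) and negatively supercoiled pBR322 in Topo I buffer (pH 7.5), 30 min at 37 °C. Test compounds at 25–200, camptothecin at […]. Trapped with 1% SDS, then proteinase K 0.8 mg/mL, 10 min at 50 °C. 1% agarose/TAE run 30 min at 60 V, ethidium bromide stain, second 30-min electrophoresis. Scored as supercoiled-to-nicked/linear conversion under UV.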

For experiment [6], the species on record is Bos taurus. Nature of the experiment: Inhibition of calf thymus DNA topoisomerase 1 assessed as DNA-insertion by measuring reduction in conversion of negatively supercoiled pBR322 plasmid DNA to relaxed DNA at 25 uM preincubated followed by substrate addition measured after 30 mins by ethidium bromide staining based agarose gel electrophoresis. The method in brief:
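Calf thymus Topo I (20 units) and negatively supercoiled pBR322 DNA with test compound or ethidium bromide in Topo I buffer (50 mM Tris-HCl pH 7.5, 10 mM MgCl2, 50 mM KCl, 0.1 mM EDTA, 0.5 mM DTT, BSA), 30 min at 37 °C. 1% agarose gel in 1× TAE, 40 min. Ethidium bromide stain 30 min, UV imaging.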

The target of experiment [7] is T1, DNA topoisomerase 1 (Homo sapiens) (UniProt P11387).
T1 sequence (whole entry): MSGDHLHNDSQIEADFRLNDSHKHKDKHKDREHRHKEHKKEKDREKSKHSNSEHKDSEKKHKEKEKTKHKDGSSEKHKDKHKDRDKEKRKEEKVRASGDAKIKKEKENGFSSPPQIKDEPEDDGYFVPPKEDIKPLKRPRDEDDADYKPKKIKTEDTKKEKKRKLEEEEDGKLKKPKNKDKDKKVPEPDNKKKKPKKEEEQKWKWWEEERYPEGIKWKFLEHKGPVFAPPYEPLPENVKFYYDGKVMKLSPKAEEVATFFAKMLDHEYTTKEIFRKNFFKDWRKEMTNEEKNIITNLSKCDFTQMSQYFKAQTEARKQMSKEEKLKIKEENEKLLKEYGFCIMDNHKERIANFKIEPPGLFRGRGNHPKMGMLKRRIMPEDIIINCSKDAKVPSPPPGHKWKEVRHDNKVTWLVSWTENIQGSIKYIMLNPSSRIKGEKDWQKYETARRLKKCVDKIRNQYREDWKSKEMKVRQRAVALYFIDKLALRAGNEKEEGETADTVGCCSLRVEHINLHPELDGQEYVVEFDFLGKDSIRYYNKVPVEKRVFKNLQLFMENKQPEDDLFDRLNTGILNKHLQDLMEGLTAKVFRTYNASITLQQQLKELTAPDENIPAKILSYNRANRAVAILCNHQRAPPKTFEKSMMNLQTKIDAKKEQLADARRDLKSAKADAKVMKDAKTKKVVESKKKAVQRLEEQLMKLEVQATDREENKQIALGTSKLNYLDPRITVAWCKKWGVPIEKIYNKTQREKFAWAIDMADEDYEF
Put plainly: Inhibition of DNA topoisomerase 1 (unknown origin) assessed as reduction in topoisomerase 1-DNA complex formation preincubated for 20 mins followed by supercoiled pBR322 plasmid DNA addition measured after 3 mins by electrophoretic mobility shift assay.

The nature of experiment [8]: Growth inhibition of human L02 cells after 72 hrs by MTT assay. Format: cell-based. The note with it: L02, 72 h. An outline of the steps: as §1
Another experiment deals with A549. Put plainly: Selectivity index, ratio of IC50 for human L02 cells to IC50 for human A549 cells. It counts as functional.
For experiment [9], the target named is T1, DNA topoisomerase 1 (Homo sapiens). Put plainly: Inhibition of DNA topoisomerase 1 (unknown origin) assessed as reduction in relaxation of supercoiled pBR322 plasmid DNA at 100 uM incubated for 30 mins by agarose gel electrophoresis relative to control. An outline of the steps:
(§2)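 Supercoiled pBR322 DNA incubated with Topo I in the presence or absence of compound for 30 min at 37 °C. Reaction stopped with dye solution of bromophenol blue, xylene cyanol and glycerol. Products run on 1% agarose in 1× TAE for 40 min, then EB-stained and UV-imaged. Inhibition rate derived from gel gray-scale analysis relative to control. Camptothecin served as positive control.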

Experiment [10] is described as follows: Antiproliferative activity against human SW480 cells after 48 hrs by MTT assay. The note with it: SW480, 48 h. It counts as functional, cell-based.
For experiment [11], the target named is T1, DNA topoisomerase 1 (Homo sapiens). Put plainly: Inhibition of DNA topoisomerase 1 (unknown origin) assessed as reduction in relaxation of supercoiled pBR322 plasmid DNA incubated for 30 mins by agarose gel electrophoresis. An outline of the steps: as §2

`CC[C@@]1(O)C(=O)OCc2c1cc1n(c2=O)Cc2cc3ccccc3nc2-1` [CAMPTOTHECIN]: the IC50 in experiment [1] is 0.12 µM; in [2], 59.1 µM; in experiment [3], 29.8 µM; in experiment [4], above 100 µM. The inhibition result in the experiment listed under Bos taurus [5] was “Active”.
Turning to `CC[n+]1c(-c2ccccc2)c2cc(N)ccc2c2ccc(N)cc21`, the inhibition entry in the experiment filed under Bos taurus [6] was “Active”.
Turning to `O=C1O[C@@]23C[C@@H](C=CC2=C1[C@H](O)c1ccc([N+](=O)[O-])cc1)N1CCCC[C@@H]13`, the IC50 in [1] turned out to be 2.23 µM; in [2], 8 µM; in experiment [3], 4.19 µM; in [4], 8.48 µM. The inhibition entry in experiment [7] is “Dose-dependent effect”.
Consider `O=C1O[C@@]23C[C@@H](C=CC2=C1C(O)c1ccc(C(F)(F)F)cc1)N1CCCC[C@@H]13` (stereo in doubt; 4a-6), for which the IC50 in experiment [1] was found to be 2.91 µM; in [2] it was 8.99 µM; in experiment [3], 2.42 µM; in experiment [4], 8.57 µM; in experiment [8], 18.2 µM. For the same compound, in the experiment with A549, the “Ratio IC50” value is given as 6.26 - 7.56.
As to `O=C1O[C@@]23C[C@@H](C=CC2=C1[C@@H](O)c1ccc([N+](=O)[O-])cc1)N1CCCC[C@@H]13`, the IC50 is 1.98 µM in experiment [1], 7.99 µM in experiment [2], 4.01 µM in [3] and 8.52 µM in experiment [4]. Moreover, the inhibition entry in experiment [7] is “Dose-dependent effect”.
With `O=C1C=C2C=C[C@@H]3C[C@@]2(O1)[C@H]1CCCCN31` [SECURININE], the inhibition in [9] came to 23.9%. The IC50 in experiment [10] was found to be 25.9 µM; in experiment [1], 23.6 µM; in [2], 50.2 µM; in experiment [3] it was 36.9 µM; in [4], 78.9 µM.
As for `O=C1O[C@@]23C[C@@H](C=CC2=C1C(O)c1ccccc1Br)N1CCCC[C@@H]13` (stereo partly specified), the inhibition in experiment [9] amounted to 39.2%. In addition, the IC50 in [1] is 7.11 µM; in experiment [2], 12.7 µM; in experiment [3], 12.6 µM; in [4] it was 23.1 µM.
Regarding `O=C1O[C@@]23C[C@@H](C=CC2=C1C(O)c1ccc([N+](=O)[O-])cc1)N1CCCC[C@@H]13` (stereo partly specified), the inhibition in [9] was 56.7%; in experiment [11], “Dose-dependent effect”. Also, the concentration for half-maximal inhibition (IC50) in experiment [1] was found to be 2.21 µM; in experiment [2], 8.26 µM; in experiment [3] it was 4.13 µM; in experiment [4], 8.5 µM; in experiment [8], 16.7 µM. For the same compound, the “Ratio IC50” value with A549 was 6.26 - 7.56.
In the case of `O=C1O[C@@]23C[C@@H](C=CC2=C1C(O)c1cccc(Br)c1)N1CCCC[C@@H]13` (stereo partly specified), the inhibition in [9] was 34.7%. In addition, the IC50 in [1] stood at 9.01 µM; in experiment [2] it was 19.1 µM; in [3] it was 15.1 µM; in experiment [4], 20.2 µM.
In the same order, the values of `O=C1O[C@@]23C[C@@H](C=CC2=C1C(O)c1ccc(F)cc1F)N1CCCC[C@@H]13` (stereo partly specified) are 37.4%, 5.18 µM, 14.9 µM, 13.6 µM and 22.1 µM.
In the same order, the values of `O=C1O[C@@]23C[C@@H](C=CC2=C1C(O)c1ccc([N+](=O)[O-])cc1[N+](=O)[O-])N1CCCC[C@@H]13` (stereo partly specified) are 43.1%, 11.5 µM, 7.11 µM, 5.98 µM and 8.71 µM.
In the same order, the values of `O=C1O[C@@]23C[C@@H](C=CC2=C1C(O)c1ccccc1)N1CCCC[C@@H]13` (stereo partly specified) are 24%, 7.05 µM, 21.4 µM, 20.1 µM and 25.4 µM.
